# Assays:
# [1] = tested on: Leishmania amazonensis; experiment: Antileishmanial activity against amastigote stage Leishmania amazonensis (MHOM/BR/73/M2269) infected in mouse RAW264.7 cells assessed as reduction in parasitic proliferation measured by SYBR Green 1 dye based fluorescence assay; type: functional, organism-based; details: MHOM/BR/73/M2269, RAW264.7
# Procedure, shortened: (§1)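 RAW 264.7 macrophages seeded at 100,000 cells/well in DMEM with 10% heat-inactivated FBS, 24 h at 37 °C, 5% CO₂. Infected with plateau-phase promastigotes (parasite:macrophage 16:1) for 24 h. Compounds serially diluted, final 391 nM–100 μM. Amastigote viability read by SYBR Green I after lysis and 3 freeze-thaw cycles. IC50 by nonlinear regression against excipient-treated controls. Miltefosine reference.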
# [2] = tested on: Leishmania infantum; experiment: Antileishmanial activity against amastigote stage of Leishmania infantum (MHOM/FR/2008/LEM5700) infected in mouse RAW264.7 cells assessed as reduction in parasitic proliferation measured by SYBR Green 1 dye based fluorescence assay; type: functional, organism-based; details: MHOM/FR/2008/LEM5700, RAW264.7; procedure, shortened: as §1
# [3] = target: CDK9/cyclin T1 (Homo sapiens, UniProt P50750); experiment: Inhibition of human recombinant CDK9/CyclinT expressed in baculovirus infected Sf9 cells using YSPTSPSYSPTSPSYSPTSPSKKK as substrate in presence of [gamma-33P]ATP by radiometric assay
# Sequence of CDK9/cyclin T1 (O60563 whole entry): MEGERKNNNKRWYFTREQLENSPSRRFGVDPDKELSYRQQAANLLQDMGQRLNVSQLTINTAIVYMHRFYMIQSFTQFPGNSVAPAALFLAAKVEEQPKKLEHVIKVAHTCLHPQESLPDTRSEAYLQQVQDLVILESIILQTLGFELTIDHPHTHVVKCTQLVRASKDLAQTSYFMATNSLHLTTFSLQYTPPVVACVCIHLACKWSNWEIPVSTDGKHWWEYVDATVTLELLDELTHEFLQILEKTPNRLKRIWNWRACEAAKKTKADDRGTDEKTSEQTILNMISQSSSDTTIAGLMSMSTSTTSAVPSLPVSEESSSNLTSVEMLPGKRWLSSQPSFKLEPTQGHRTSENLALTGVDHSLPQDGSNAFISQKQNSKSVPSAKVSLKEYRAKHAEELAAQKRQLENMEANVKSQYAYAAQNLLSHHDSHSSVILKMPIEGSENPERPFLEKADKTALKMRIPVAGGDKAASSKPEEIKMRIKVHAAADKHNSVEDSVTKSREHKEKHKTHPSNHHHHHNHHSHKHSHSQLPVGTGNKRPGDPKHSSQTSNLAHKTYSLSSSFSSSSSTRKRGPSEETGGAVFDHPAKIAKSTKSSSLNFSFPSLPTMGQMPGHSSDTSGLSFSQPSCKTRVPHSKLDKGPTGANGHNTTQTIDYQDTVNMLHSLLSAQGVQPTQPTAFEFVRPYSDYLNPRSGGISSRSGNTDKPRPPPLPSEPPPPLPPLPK
# Sequence of CDK9/cyclin T1 (P50750 whole entry): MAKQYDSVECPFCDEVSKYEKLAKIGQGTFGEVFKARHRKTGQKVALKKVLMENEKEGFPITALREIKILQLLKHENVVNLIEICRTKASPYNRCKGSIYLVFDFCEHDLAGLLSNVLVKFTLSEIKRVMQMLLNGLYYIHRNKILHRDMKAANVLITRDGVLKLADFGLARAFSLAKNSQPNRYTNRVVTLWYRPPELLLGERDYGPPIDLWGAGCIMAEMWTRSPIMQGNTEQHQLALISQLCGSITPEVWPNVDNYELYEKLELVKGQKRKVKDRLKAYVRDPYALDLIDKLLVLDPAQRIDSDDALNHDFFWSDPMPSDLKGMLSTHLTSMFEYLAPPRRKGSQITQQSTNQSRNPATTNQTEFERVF
# [4] = tested on: Leishmania donovani; experiment: Antileishmanial activity against amastigote stage of Leishmania donovani (MHOM/ET/67/HU3) infected in mouse RAW264.7 cells assessed as reduction in parasitic proliferation measured by SYBR Green 1 dye based fluorescence assay; type: functional, organism-based; details: MHOM/ET/67/HU3, RAW264.7; procedure, shortened: as §1
# [5] = Selectivity index, ratio of CC50 for human MRC5 cells to IC50 for amastigote stage of Leishmania braziliensis (MHOM/BR/75/M2903b) infected in mouse RAW264.7 cells; type: toxicity, cell-based; details: read-out: Ratio CC50/IC50
# Procedure, shortened: (§2)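 Selectivity index is CC50 on RAW 264.7 or MRC-5 cells divided by IC50 on intracellular amastigotes.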
# [6] = Inhibition of recombinant Leishmania major CK1.2 expressed in bacterial expression system using RRKHAAIGSpAYSITA as substrate in presence of [gamma-33P]ATP by radiometric assay
# [7] = target: Aurora kinase B (Homo sapiens, UniProt Q96GD4); experiment: Inhibition of recombinant human AURKB expressed in baculovirus infected Sf9 cells using MBP as substrate in presence of [gamma-33P]ATP measured by radiometric assay
# Sequence of Aurora kinase B (Q96GD4 whole entry): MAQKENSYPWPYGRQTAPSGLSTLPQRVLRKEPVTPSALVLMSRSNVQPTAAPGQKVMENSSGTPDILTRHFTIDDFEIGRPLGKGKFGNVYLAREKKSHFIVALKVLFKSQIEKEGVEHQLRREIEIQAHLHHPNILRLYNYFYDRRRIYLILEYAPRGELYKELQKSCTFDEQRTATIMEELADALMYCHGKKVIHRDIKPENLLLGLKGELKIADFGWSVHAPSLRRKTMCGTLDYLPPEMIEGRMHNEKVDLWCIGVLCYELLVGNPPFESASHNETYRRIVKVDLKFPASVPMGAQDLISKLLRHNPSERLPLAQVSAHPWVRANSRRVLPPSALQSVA
# [8] = Toxicity against Galleria mellonella larva assessed as cuticular darkening at 50 mg/kg measured for 7 days; type: organism-based; details: in vivo, 168 h, time 7 day
# Procedure, shortened: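 G. mellonella larvae (6th stage, 260–320 mg), groups of ten. Injected in the 4th left pro-leg with 10 μL at 10–50 mg/kg; controls got PBS/DMSO (DMSO <40%). Kept in the dark at 37 °C. Survival and cuticular darkening scored daily for 7 days; death taken as no movement on stimulus. Kaplan-Meier with log-rank test; two independent experiments.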
# [9] = target: Dual specificity tyrosine-phosphorylation-regulated kinase 1A (Rattus norvegicus, UniProt Q63470); experiment: Inhibition of recombinant rat DYRK1A (1 to 499 ) expressed in bacterial expression system using KKISGRLSPIMTEQ as substrate in presence of [gamma-33P]ATP measured by radiometric assay; details: for inhibition (INH): rat
# [10] = tested on: Leishmania braziliensis; experiment: Antileishmanial activity against amastigote stage of Leishmania braziliensis (MHOM/BR/75/M2903b) infected in mouse RAW264.7 cells assessed as reduction in parasitic proliferation measured by SYBR Green 1 dye based fluorescence assay; type: functional, organism-based; procedure, shortened: as §1
# [11] = target: Receptor-interacting serine/threonine-protein kinase 3 (Homo sapiens, UniProt Q9Y572); experiment: Inhibition of recombinant human RIPK3 expressed in baculovirus infected Sf9 cells using MBP as substrate in presence of [gamma-33P]ATP by radiometric assay
# Sequence of Receptor-interacting serine/threonine-protein kinase 3 (Q9Y572 whole entry): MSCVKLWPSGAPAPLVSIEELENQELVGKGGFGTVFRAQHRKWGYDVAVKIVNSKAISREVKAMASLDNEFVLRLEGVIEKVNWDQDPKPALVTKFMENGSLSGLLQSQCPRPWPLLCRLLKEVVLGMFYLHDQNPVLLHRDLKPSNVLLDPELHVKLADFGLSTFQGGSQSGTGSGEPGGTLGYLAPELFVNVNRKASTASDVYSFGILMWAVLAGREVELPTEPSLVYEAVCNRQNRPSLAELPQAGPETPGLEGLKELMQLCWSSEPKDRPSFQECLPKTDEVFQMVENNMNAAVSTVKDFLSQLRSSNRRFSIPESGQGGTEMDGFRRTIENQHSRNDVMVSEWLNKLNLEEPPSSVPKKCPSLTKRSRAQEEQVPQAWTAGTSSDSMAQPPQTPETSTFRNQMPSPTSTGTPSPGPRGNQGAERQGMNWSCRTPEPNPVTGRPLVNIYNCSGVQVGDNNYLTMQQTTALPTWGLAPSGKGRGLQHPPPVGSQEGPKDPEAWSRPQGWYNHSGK
# [12] = Selectivity index, ratio of CC50 for mouse RAW264.7 cells to IC50 for amastigote stage of Leishmania amazonensis (MHOM/BR/73/M2269) infected in mouse RAW264.7 cells; type: toxicity, cell-based; details: read-out: Ratio CC50/IC50; procedure, shortened: as §2
# [13] = Selectivity index, ratio of CC50 for human MRC5 cells to IC50 for amastigote stage of Leishmania donovani (MHOM/ET/67/HU3) infected in mouse RAW264.7 cells; type: toxicity, cell-based; details: read-out: Ratio CC50/IC50; procedure, shortened: as §2
# [14] = Selectivity index, ratio of CC50 for human MRC5 cells to IC50 for amastigote stage of Leishmania infantum (MHOM/FR/2008/LEM5700) infected in mouse RAW264.7 cells; type: toxicity, cell-based; details: read-out: Ratio CC50/IC50; procedure, shortened: as §2
compound,measurement,setting,value
CSc1nccc(-c2c(-c3ccc(F)cc3)nc3c(Cl)nccn23)n1,IC50,[1],> 100 µM
same,IC50,[2],> 100 µM
same,IC50,[3],> 10 µM
same,IC50,[4],> 100 µM
same,selectivity ratio,[5],1.1
same,IC50,[6],> 10 µM
same,inhibition (INH),[7],Not Active
same,Activity,[8],Non-Toxic
same,inhibition (INH),[9],Not Active
same,IC50,[10],74 µM
same,inhibition (INH),[11],Not Active
CN(C)c1nccn2c(-c3ccnc(N)n3)c(-c3ccccc3)nc12,IC50,[1],23.4 µM
same,IC50,[2],> 100 µM
same,IC50,[3],> 10 µM
same,IC50,[4],> 100 µM
same,selectivity ratio,[5],1
same,IC50,[6],0.035 µM
same,inhibition (INH),[7],Not Active
same,Activity,[8],Non-Toxic
same,inhibition (INH),[9],Not Active
same,selectivity ratio,[12],1.9
same,IC50,[10],56.5 µM
same,inhibition (INH),[11],Not Active
CN(C)c1nccn2c(-c3ccnc(N)n3)c(-c3ccc(F)cc3)nc12,IC50,[1],6.12 µM
same,IC50,[2],6.55 µM
same,IC50,[3],> 10 µM
same,IC50,[4],9.97 µM
same,selectivity ratio,[13],10
same,selectivity ratio,[5],4.1
same,IC50,[6],0.042 µM
same,inhibition (INH),[7],Not Active
same,Activity,[8],Non-Toxic
same,inhibition (INH),[9],Not Active
same,selectivity ratio,[12],6.9
same,IC50,[10],24.3 µM
same,selectivity ratio,[14],15.2
same,inhibition (INH),[11],Not Active
CSc1nccc(-c2c(-c3ccccc3)nc3c(N(C)C)nccn23)n1,IC50,[1],5.99 µM
same,IC50,[2],12.5 µM
same,IC50,[3],> 10 µM
same,IC50,[4],17.6 µM
same,selectivity ratio,[13],4.6
same,selectivity ratio,[5],1.8
same,IC50,[6],3.5 µM
same,inhibition (INH),[7],Not Active
same,Activity,[8],Non-Toxic
same,inhibition (INH),[9],Not Active
same,selectivity ratio,[12],5.6
same,IC50,[10],45.6 µM
same,selectivity ratio,[14],6.5
same,inhibition (INH),[11],Not Active
CSc1nccc(-c2c(-c3ccccc3)nc3c(Cl)nccn23)n1,IC50,[1],3.2 µM
same,IC50,[2],1.93 µM
same,IC50,[3],> 10 µM
same,IC50,[4],9.82 µM
same,selectivity ratio,[13],3.4
same,selectivity ratio,[5],1.9
same,IC50,[6],5 µM
same,inhibition (INH),[7],Not Active
same,Activity,[8],Non-Toxic
same,inhibition (INH),[9],Not Active
same,selectivity ratio,[12],15.8
same,IC50,[10],17.7 µM
same,selectivity ratio,[14],17.3
same,inhibition (INH),[11],Not Active
CSc1nccc(-c2c(-c3ccc(F)cc3)nc3c(N(C)C)nccn23)n1,IC50,[1],12.5 µM
same,IC50,[2],6.2 µM
same,IC50,[3],> 10 µM
same,IC50,[4],10.4 µM
same,selectivity ratio,[13],6.4
same,selectivity ratio,[5],1.1
same,IC50,[6],1 µM
same,inhibition (INH),[7],Not Active
same,Activity,[8],Non-Toxic
same,inhibition (INH),[9],Not Active
same,selectivity ratio,[12],2.9
same,IC50,[10],63.5 µM
same,selectivity ratio,[14],10.8
same,inhibition (INH),[11],Not Active
CSc1nccc(-c2c(-c3ccc(F)cc3)nc3c(N)nccn23)n1,IC50,[1],> 12.5 µM
same,IC50,[2],> 12.5 µM
same,IC50,[3],> 10 µM
same,IC50,[4],> 12.5 µM
same,selectivity ratio,[13],1.5
same,selectivity ratio,[5],1.5
same,IC50,[6],0.65 µM
same,inhibition (INH),[7],Not Active
same,Activity,[8],Non-Toxic
same,IC50,[9],2 µM
same,selectivity ratio,[12],> 0.9
same,IC50,[10],> 12.5 µM
same,selectivity ratio,[14],1.5
same,inhibition (INH),[11],Not Active

# Reference: ChEMBL document CHEMBL4813913, “In vitro identification of imidazo[1,2-a]pyrazine-based antileishmanial agents and evaluation of L. major casein kinase 1 inhibition” (Eur J Med Chem, 2021)
